In experiment [1] the test system is Willaertia magna. Briefly: Antimicrobial activity against Willaertia magna c2c Maky ATCC PTA-7824 assessed as growth inhibition at 10 ug/ml after 3 days by hemocytometer relative to control. The conditions noted are these: c2c Maky ATCC PTA-7824, 72 h, read-out: INH. It counts as functional. The essentials: (§1)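 Amoebae maintained at 30°C on E. coli lawns on nonnutrient agar, then axenic at 37°C in SCGYEM. Seeded day 0 at 2 × 10^5 cells/ml in SCGYEM with or without endocannabinoid, added in ethanol (0.05% final); vehicle controls contained ethanol. Tubes incubated slanted at 37°C; cell concentration counted daily by hemocytometer through day 3.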

For experiment [2], the system named is Hartmannella vermiformis. Briefly: Antimicrobial activity against Hartmannella vermiformis assessed as growth inhibition at 10 ug/ml upto 3 days by hemocytometer. The experiment is classed as functional. The conditions noted are these: Vermamoeba vermiformis. The essentials: as §1
The test system of experiment [3] is Willaertia magna. Briefly: Antimicrobial activity against Willaertia magna c2c Maky ATCC PTA-7824 after 3 days by hemocytometer. The experiment is classed as functional. The conditions noted are these: c2c Maky ATCC PTA-7824, 72 h. The essentials: as §1
For experiment [4], the system named is Acanthamoeba castellanii. Description: Antimicrobial activity against Acanthamoeba castellanii assessed as growth inhibition at 5 ug/ml after 3 days by hemocytometer. The experiment is classed as functional, organism-based. In outline: as §1
Experiment [5] relates to Hartmannella vermiformis. Briefly: Antimicrobial activity against Hartmannella vermiformis assessed as growth inhibition at 5 ug/ml after 3 days by hemocytometer. The conditions noted are these: Vermamoeba vermiformis. The experiment is classed as functional. In outline:
as §1

Experiment [6] concerns Hartmannella vermiformis. Briefly: Antimicrobial activity against Hartmannella vermiformis assessed as growth inhibition at 10 ug/ml after 3 days by hemocytometer relative to control. The experiment is classed as functional. The following applies: Vermamoeba vermiformis, 72 h, read-out: INH. The essentials:
as §1

Experiment [7] relates to Willaertia magna. Briefly: Antimicrobial activity against Willaertia magna c2c Maky ATCC PTA-7824 assessed as growth inhibition at 2 ug/ml after 3 days by hemocytometer. It counts as functional. The essentials:
as §1

Experiment [8] concerns Acanthamoeba castellanii. Briefly: Antimicrobial activity against Acanthamoeba castellanii after 3 days by hemocytometer. The experiment is classed as functional, organism-based. The following applies: 72 h. In outline:
as §1

The test system of experiment [9] is Hartmannella vermiformis. Description: Antimicrobial activity against Hartmannella vermiformis after 3 days by hemocytometer. The experiment is classed as functional. The following applies: Vermamoeba vermiformis, 72 h. The essentials:
as §1

In experiment [10] the test system is Hartmannella vermiformis. Description: Antimicrobial activity against Hartmannella vermiformis assessed as growth inhibition at 2 ug/ml after 3 days by hemocytometer. It counts as functional. The conditions noted are these: Vermamoeba vermiformis. The essentials: as §1
In experiment [11] the test system is Acanthamoeba castellanii. Briefly: Antimicrobial activity against Acanthamoeba castellanii assessed as decrease in viable cell concentration at 20 ug/ml after 3 days by hemocytometer. It counts as functional, organism-based. The essentials:
as §1

Experiment [12] concerns Acanthamoeba castellanii. Description: Antimicrobial activity against Acanthamoeba castellanii assessed as growth inhibition at 2 ug/ml after 3 days by hemocytometer. It counts as functional, organism-based. The essentials:
as §1

In experiment [13] the test system is Willaertia magna. Description: Antimicrobial activity against Willaertia magna c2c Maky ATCC PTA-7824 assessed as growth inhibition at 10 ug/ml upto 3 days by hemocytometer. The experiment is classed as functional. In outline: as §1
In experiment [14] the test system is Acanthamoeba castellanii. Description: Antimicrobial activity against Acanthamoeba castellanii assessed as growth inhibition at 10 ug/ml after 3 days by hemocytometer relative to control. It counts as functional. The conditions noted are these: 72 h. In outline: as §1
Experiment [15] deals with Willaertia magna. Description: Antimicrobial activity against Willaertia magna c2c Maky ATCC PTA-7824 assessed as decrease in viable cell concentration at 20 ug/ml after 3 days by hemocytometer. It counts as functional. The essentials: as §1
The subject of experiment [16] is Hartmannella vermiformis. Briefly: Antimicrobial activity against Hartmannella vermiformis assessed as decrease in viable cell concentration at 20 ug/ml after 3 days by hemocytometer. It counts as functional. The following applies: Vermamoeba vermiformis. The essentials: as §1
Experiment [17] concerns Acanthamoeba castellanii. Briefly: Antimicrobial activity against Acanthamoeba castellanii assessed as growth inhibition at 10 ug/ml upto 3 days by hemocytometer. It counts as functional, organism-based. In outline:
as §1

The subject of experiment [18] is Willaertia magna. Briefly: Antimicrobial activity against Willaertia magna c2c Maky ATCC PTA-7824 assessed as growth inhibition at 5 ug/ml after 3 days by hemocytometer. The experiment is classed as functional. The essentials: as §1

Activity calls are given as the source filed them. No cut-off for these calls is given here.

As for `CCCCC/C=C\C/C=C\C/C=C\C/C=C\CCCC(=O)NCCO` [ANANDAMIDE], the inhibition at 10 µg/mL in [1] is 58%; in experiment [6], 96%; in experiment [14] it was 68%. The inhibition result in experiment [2], in experiment [4], in experiment [5], in experiment [7], in experiment [10] and in experiment [11] was “Active” throughout. The inhibition entry in [12], in experiment [13], in [15], in [16], in experiment [17] and in [18] was “Active” throughout. Besides, the 50% inhibitory concentration (IC50) in experiment [3] was 20 µM; in experiment [8], 17 µM; in experiment [9], 14 µM.

By IC50 is commonly meant the concentration that gives 50% inhibition.

Source of the values: ChEMBL document CHEMBL1629697, “Endocannabinoids inhibit the growth of free-living amoebae” (Antimicrob Agents Chemother, 2010).
